In the library only some 1.8% were active in any assay of this set; here they are far more common.
Runt-CBFb FRET: inhibitors of human RUNX1 Runt domain binding to CBFb; Cerulean-Runt/Venus-CBFb FRET ratio 530/480, 1 h; inhibition, % at 20 µM; hit rate 0.46% among 220,000;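 active = inhibition over about 50% at 20 µM in the single-dose screen, limit read from the data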;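 note: 0% = DMSO wells and 100% = excess unlabeled CBFb competitor control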
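Assay system: Cerulean-tagged RUNX1 Runt domain (FRET donor) fusion protein / Amount: 100 nM each of Venus-CBFb and Cerulean-Runt domain / Medium: Tris buffer pH 7.5 with salts and BSA / Also added: Venus-CBFb 100 nM / Schedule: 1 h complex formation plus 1 h compound treatment, room temperature / Signal: FRET fluorescence / Read-out: loss of energy transfer signal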
Runt-SMMHC FRET: Runt domain-CBFb-SMMHC interaction inhibition; Q01196+Q13951; Cerulean-Runt/Venus-CBFb-SMMHC FRET ratio 530/480, 1 h; inhibition, % at 20 µM; hit rate 0.74% among 220,000; AID 1434;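 active = mean inhibition across duplicate retests at 20 µM reaching about 50%, limit read from the data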;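 note: 0% = DMSO wells and 100% = wells with excess untagged CBFb-SMMHC; inhibitors lower the FRET ratio by blocking Runt binding to CBFb-SMMHC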
Platelet DG rel: modulates dense granule release in human platelets; human platelet-rich plasma, SFLLRN dense granule ATP release, luminescence; inhibition, %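 (compounds screened at 7.5 µM in platelet-rich plasma)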; hit rate 0.22% among 300,000; AID 1663;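 active = mean replicate score, as percent of positive control, at or above 50; inconclusive = mean below 50 but at least one replicate at or above 50; inactive = mean and every replicate below 50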
Rce1 inhib: blocks yeast Ras-converting enzyme. Q03530. yeast membranes, quenched prenylated peptide cleavage fluorescence. calls only. hit rate 0.27% among 290,000;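 active = fall in fluorescence gain of 50% or more versus controls, with final raw signal at or below 3038400; inconclusive = same 50% fall but final raw signal above 3038400; inactive = fall in fluorescence gain under 50%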;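 note: plate controls were neutral control wells for no effect and wells lacking membranes for full effect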
Target sequence (Q03530 whole entry, looked up): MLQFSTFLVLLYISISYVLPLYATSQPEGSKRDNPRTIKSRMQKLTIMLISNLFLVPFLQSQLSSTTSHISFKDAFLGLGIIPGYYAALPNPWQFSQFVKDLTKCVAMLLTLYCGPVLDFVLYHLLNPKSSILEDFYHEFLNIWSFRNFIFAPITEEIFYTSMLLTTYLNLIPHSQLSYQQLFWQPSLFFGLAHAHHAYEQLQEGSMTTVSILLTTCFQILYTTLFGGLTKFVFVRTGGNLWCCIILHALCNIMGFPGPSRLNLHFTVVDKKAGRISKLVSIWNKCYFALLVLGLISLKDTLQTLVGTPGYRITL
RanGTP-Imp inh: inhibitors of RanGTP-importin-beta interaction, primary screen, biochemical, FRET, CFP-Ran, YFP-importin-beta, homogeneous; cell-free CFP-Ran/YFP-importin-beta FRET ratio; inhibition, % (concentration not given with the values); hit rate 1.1% among 300,000; AID 2216;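 active = more than half of the replicate wells show a fall in the fluorescence ratio signal beyond about 16%, limit read from the data, passing the limit was not always enough; inconclusive = exactly half of the replicate wells pass the set limit; inactive = fewer than half of replicates pass the limit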;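 note: 0% = DMSO wells and 100% = Ran loaded with GDP instead of GTP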
The depositor's hits bear a star; i = inactive; ? = inconclusive; nt = no result shown; + = active, no number.

SMILES | Runt-CBFb FRET | Runt-SMMHC FRET | Platelet DG rel | Rce1 inhib | RanGTP-Imp inh
Cc1ccoc1C(=O)Nc1cccc2ccccc12 | nt | nt | -3 | i | -5
FC(F)(F)c1cc(Oc2ccccc2)ncc1-c1nnc(-c2ccccc2Cl)o1 | -3 | 2 | -8 | + | -1
CN1CCN(C(=O)c2cc3nc(-c4ccc(Cl)cc4)cc(C(F)(F)F)n3n2)CC1 | -5 | 0 | 10 | i | -1
Cn1c(/C(C#N)=C/c2ccncc2)nc2ccccc21 | 15 | 11 | 8 | i | nt
O=C(NCc1cccs1)C1CCCN(c2ncccn2)C1 (stereo not given) | 0 | -3 | -1 | i | -2
O=[N+]([O-])c1cccc(S(=O)(=O)Nc2nc3ccccc3nc2Nc2cccc(S(=O)(=O)N3CCCCC3)c2)c1 | -11 | -15 | 12 | i | 5
c1cc2c3c(cccc3c1)C(N1CCCCC1)=N2 | -17 | -61 | -6 | nt | 4
O=C(NCCc1c[nH]c2ccccc12)OCCSS(=O)(=O)O | 4 | -7 | -4 | + | 0
O=C(CN1C(=O)c2ccccc2S1(=O)=O)c1ccc(Cl)cc1Cl | nt | nt | -9 | i | -1
COc1ccc(NC(=O)Nc2ccccn2)cc1OC | -1 | -4 | 8 | i | 27*
CCCCn1c(=O)c(-c2ccccc2)c(O)c2ccccc21 | -3 | 2 | -4 | + | 3
CCOc1cc(S(=O)(=O)N(Cc2ccccc2)Cc2ccccc2)c(OCC)cc1-n1cnnn1 | -4 | -2 | 5 | + | 2
CC(C)c1ccc(/C=C2\SC(=S)N(CCC(=O)NCCCn3ccnc3)C2=O)cc1 | nt | nt | -24 | + | 6
N#C/C(=C\c1cccs1)C(=O)Nc1ccccn1 | -4 | -18 | 10 | i | 26*
CCOC(=O)/C=C1\SCC(=O)N1CC(=O)Nc1ccc(OC)c(OC)c1 | -2 | 7 | 7 | i | 8
O=C(CNC(=O)OCc1ccccc1)Oc1ccc2ccc(=O)oc2c1 | nt | nt | -6 | i | 13
Cc1ccc(S(=O)(=O)N2CCN(CC(=O)N/N=C/c3ccccc3OCC(=O)O)CC2)cc1 | 0 | -3 | -2 | i | 1
CCN1CCN(C(C)CCc2ccccc2)CC1 (stereo not given) | nt | nt | -4 | i | 1
CCNc1nc2nc3ccc(C)cn3c(=O)c2cc1C(=O)NCC1CCCO1 (stereo not given) | 19 | 91* | 2 | ? | 185*
O=C(Nc1ccc(N2CCOCC2)cc1)Nc1ccc2nc(-c3ccco3)c(-c3ccco3)nc2c1 | 12 | 11 | 0 | i | 26*
N#Cc1c(NC(=S)NC(=O)c2ccccc2)sc2c1CCC2 | 39 | 28 | 0 | i | 5
O=c1oc2cc(O)ccc2cc1-c1nc2c(s1)CCc1ccccc1-2 | 4 | 83* | nt | nt | nt
COc1ccc(C(=O)Nc2ccccc2C(=O)NCc2cccnc2)cc1OC | nt | nt | 5 | i | 3
CN1CCN(Cc2c(O)ccc3cc(-c4ccccn4)c(=O)oc23)CC1 | 19 | 91* | 10 | nt | 144*
Cn1c2ccccc2c(=O)c2ccc(C#Cc3ccccn3)cc21 | nt | nt | -1 | i | 97*
SMILES | Runt-CBFb FRET | Runt-SMMHC FRET | Platelet DG rel | Rce1 inhib | RanGTP-Imp inh
Cc1ncc(CN2CCC(N3CCC(C(=O)N4CCCC4)CC3)CC2)s1 | nt | nt | 55* | i | 7
CCc1ccn2cc(-c3ccc4c(c3)OCO4)nc2c1 | 0 | -9 | 50* | i | -10
Cc1cc(=O)n2nc(N3CCCC(C(=O)NCc4ccccc4C)C3)sc2n1 (stereo not given) | nt | nt | -3 | i | -1
CCCOc1c(Br)cc(C2C3=C(CCCC3=O)N(C)C3=C2C(=O)CCC3)cc1OC | -2 | 79* | -5 | i | 107*
Cn1c(=O)cc(OCC(=O)NCc2ccccn2)c2ccccc21 | 0 | -9 | 0 | i | 2
CCc1ccc(-c2cnc3nc[nH]c(=O)c3n2)cc1 | nt | nt | nt | i | 15*
O=C(O)c1ccccc1C(=O)c1ccc(-c2ccccc2)cc1 | nt | nt | 0 | i | 0
Fc1ccc(/C=C\c2nccc3c2[nH]c2ccccc23)cc1 | 12 | 37 | -8 | ? | 4
CCCCCCc1cc2cc(C(=O)NC)c(=N)oc2cc1O | 10 | 60* | 8 | i | 166*
CCn1c(=O)c(-c2ccccc2)c(O)c2ccccc21 | -2 | 0 | 1 | + | -2
CCN1CCc2c(sc(NC(=O)Cc3ccccc3)c2C(N)=O)C1 | nt | nt | 0 | i | 155*
O=C(NCc1csc(-c2cccs2)n1)c1cccc(Cl)c1 | -2 | -5 | nt | i | 5
O=C(Nc1ccc([N+](=O)[O-])cc1)c1cc2ccccc2nc1Cl | 0 | -3 | 10 | i | -1
Cc1ccc(N(CC(=O)NC(C)(C)C)C(=O)CS(=O)CC(=O)Nc2ccc(F)cc2)cc1 (stereo not given) | -2 | -7 | 5 | i | -1
CCOC(=O)c1[nH]c2ccc(OC)cc2c1NC(=O)CN1CCC2(CC1)OCCO2 | 3 | 1 | 18 | + | 3
COCCNc1cc(C)c(C#N)c2nc3ccccc3n12 | 17 | 44 | -1 | i | 25*
C(=C\c1nccc2c1[nH]c1ccccc12)/c1ccccc1 | 22 | 80* | 8 | i | 8
COc1ccc2c(c1)sc(=NC(=O)CS(=O)(=O)c1ccc(F)cc1)n2C | nt | nt | 15 | i | 1
c1ccc(-c2noc(-c3ccc4c(c3)OCO4)n2)nc1 | 1 | 3 | 95* | i | -1
O=C1c2ccccc2C(Nc2ccc(Cl)cc2)N1CCN1CCOCC1 (stereo not given) | 3 | 1 | 1 | i | 1
CCC(C(=O)Nc1cccnc1Cl)c1ccccc1 (stereo not given) | nt | nt | -2 | i | -2
Cn1c2ccccc2c(=O)c2ccc(-c3ccc4c(c3)OCO4)cc21 | nt | nt | -4 | i | 49*
CCOc1ccc(CNc2cccc(SC)c2)cc1 | nt | nt | -3 | i | 3
COc1ccc(C2C3=C(CC(C)(C)CC3=O)N(CC(=O)O)C3=C2C(=O)CC(C)(C)C3)cc1OC | nt | nt | 11 | i | 0
CCCN(CCC)C(=O)c1ccc2c(c1)S(=O)(=O)c1ccccc1C2=O | nt | nt | 2 | i | 2
CN1OCC(S(=O)(=O)c2ccccc2)C1c1ccccc1 (stereo not given) | 1 | -4 | 2 | i | 35*
CCCCN(CCCC)C1=Nc2ccccc2N/C1=C(/C#N)C(=O)OCC | -23 | -52 | 4 | i | 0
COC(=O)CNC(=O)C1CC(=O)N(CCc2ccc(F)cc2)C1 (stereo not given) | nt | nt | 6 | i | -2
COc1ccc2cc(S(=O)(=O)c3ccccc3)c(=O)oc2c1 | 2 | 2 | 16 | i | 1
COc1cccc(/C=N\NC(=O)c2cc(OCC(F)(F)F)ccc2OCC(F)(F)F)c1 | -2 | 4 | nt | i | nt
